Consider eight compounds from ChEMBL document CHEMBL1139377, “Induced association of mu opioid (MOP) and type 2 cholecystokinin (CCK2) receptors by novel bivalent ligands” (J Med Chem, 2009).

For assay [1], the system named is Mus musculus. Description: Antinociceptive activity in icv dosed ICR mouse by tail flick assay. The format is functional. An outline of the steps:
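Male ICR mice (17-25 g) received i.c.v. injections (5 μL, under 1% DMSO) while conscious. Radiant-heat tail flick was measured at peak time from a 10-60 min time course, expressed as %MPE. At least three groups of 8-10 mice per dose-response, each mouse used once. ED50 (pmol/mouse) with 95% CI came from nonlinear regression.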

Assay [2] concerns the target T1, Gastrin/cholecystokinin type B receptor (Homo sapiens) (UniProt P32239).
T1 sequence (whole entry): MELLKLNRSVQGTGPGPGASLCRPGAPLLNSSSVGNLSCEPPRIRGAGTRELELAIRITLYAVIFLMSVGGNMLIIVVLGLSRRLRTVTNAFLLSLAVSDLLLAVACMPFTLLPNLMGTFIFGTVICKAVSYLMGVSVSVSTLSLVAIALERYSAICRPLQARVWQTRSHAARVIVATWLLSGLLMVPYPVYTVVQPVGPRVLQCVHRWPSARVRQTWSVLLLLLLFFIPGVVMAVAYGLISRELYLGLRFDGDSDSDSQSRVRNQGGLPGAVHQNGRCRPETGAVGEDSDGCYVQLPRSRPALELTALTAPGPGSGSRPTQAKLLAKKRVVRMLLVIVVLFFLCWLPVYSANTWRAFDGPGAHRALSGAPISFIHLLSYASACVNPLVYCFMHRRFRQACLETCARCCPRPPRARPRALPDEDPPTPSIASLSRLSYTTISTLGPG
The assay is described as follows: Binding affinity to CCK2 receptor expressed in CHO cells assessed per mg of protein. The format is cell-based. An outline of the steps: (§1)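 Membranes came from CHO-K1 cells stably expressing CCK2 receptor alone or with MOP receptor. They were incubated with 125I-D-Tyr-Gly-[(Nle28,31)CCK-26-33] (1-5 pM) plus increasing unlabeled ligand for 90 min at room temperature in KRH, pH 7.4, with 0.2% BSA and soybean trypsin inhibitor. Nonspecific binding was set with 1 μM CCK. Bound ligand was filtered and gamma counted; Ki and Bmax (pmol/mg protein) were taken from LIGAND analysis. Mean±S.E.M., 3-5 experiments.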

The target of assay [3] is T2, Gastrin/cholecystokinin type B receptor (Homo sapiens, UniProt P32239).
T2 sequence (P32239 whole entry): T1 sequence (whole entry)
The assay is described as follows: Displacement of [125I]CCK-26-33 from CCK2 receptor expressed in CHO cells. The class given is cell-based. Summed up: (§2)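 CHO-K1 cell lines stably expressing CCK2 receptor alone or with MOP receptor; receptor-enriched membranes from density gradient centrifugation. (1-5 pM) and increasing concentrations of unlabeled ligand, 90 min, room temperature, KRH pH 7.4 with 0.2% BSA and soybean trypsin inhibitor. Filtration, gamma counting; nonsaturable binding with 1 μM CCK. Ki from LIGAND analysis; 3-5 independent experiments.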

In assay [4] the target is T3, Mu-type opioid receptor (Homo sapiens, UniProt P35372). The assay is described as follows: Displacement of [3H]DAMGO from mu opioid receptor expressed in CHO cells. The class given is cell-based. An outline of the steps: (§3)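 Membranes came from CHO cells stably expressing MOP receptor alone or with CCK2 receptor. They were incubated with [3H]DAMGO (0.4 nM) plus increasing unlabeled ligand for 2 h at room temperature in KRH, pH 7.4, with 0.2% BSA and soybean trypsin inhibitor. Nonspecific binding was set with 1 μM DAMGO. Samples were filtered on PEI-soaked GF/C and scintillation counted; Ki and Bmax (pmol/mg protein) came from LIGAND analysis. Mean±S.E.M., 3-5 experiments.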

For assay [5], the system named is Mus musculus. The assay is described as follows: Antinociceptive activity in icv dosed ICR mouse after 24 hrs by tail flick assay. The class given is functional. Summed up: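 24 h tolerance in male ICR mice: the day-1 ED80 i.c.v. dose (5 μL, under 1% DMSO) was given again 24 h later to the same mouse, after confirming antinociception had returned to baseline. Radiant-heat tail flick was read at peak time (10-20 min) and expressed as %MPE.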

Assay [6] deals with T2, Gastrin/cholecystokinin type B receptor. The assay is described as follows: Displacement of [125I]CCK-26-33 from CCK2R-MOPR coexpressed in CHO cells. The format is cell-based. Summed up: as §2
The target of assay [7] is T1, Gastrin/cholecystokinin type B receptor (Homo sapiens). The assay is described as follows: Binding affinity to CCK2R-MOPR coexpressed in CHO cells assessed per mg of protein by [125I] CCK-26-33 displacement assay. The class given is cell-based. Summed up: as §1
For assay [8], the target named is T3, Mu-type opioid receptor. The assay is described as follows: Binding affinity to mu opioid receptor expressed in CHO cells assessed per mg of protein. The format is cell-based. An outline of the steps:
as §3

The target of assay [9] is T2, Gastrin/cholecystokinin type B receptor. The assay is described as follows: Activity at CCK2R-MOPR coexpressed in CHO cells co-transfected with delta-6-Galphaqi4-myr assessed as intracellular calcium release by FLIPR. The format is functional, cell-based. Summed up:
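CHO cells stably expressing CCK2R were grown to 90% confluence, then transiently co-transfected by lipofectamine with MOPR and chimeric Gqi4-myr constructs. After 24 h they were seeded into 96-well plates and used the next day. Ca2+ mobilization was read with a FLIPR calcium kit on a FlexStation3, giving EC50 (nM); number of runs in parentheses.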

T3 sequence (P35372 whole entry): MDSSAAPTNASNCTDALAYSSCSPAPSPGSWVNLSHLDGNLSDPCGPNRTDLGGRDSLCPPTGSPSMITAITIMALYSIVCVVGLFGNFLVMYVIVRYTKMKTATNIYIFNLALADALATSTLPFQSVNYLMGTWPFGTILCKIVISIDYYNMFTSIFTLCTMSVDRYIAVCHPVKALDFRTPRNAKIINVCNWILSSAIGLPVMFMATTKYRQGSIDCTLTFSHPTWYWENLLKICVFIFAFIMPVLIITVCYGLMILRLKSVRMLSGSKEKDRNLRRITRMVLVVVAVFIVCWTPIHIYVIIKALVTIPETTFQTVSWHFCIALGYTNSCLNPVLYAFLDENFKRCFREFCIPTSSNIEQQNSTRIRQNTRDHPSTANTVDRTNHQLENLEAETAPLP

On to `CN1C(=O)[C@H](NC(=O)Nc2cccc(OCCNC(=O)COCC(=O)NNC(=O)COCC(=O)N[C@H]3CC[C@@]4(O)[C@H]5Cc6cc(O)cc7c6[C@@]4(CCN5C)[C@H]3O7)c2)N=C(c2ccccc2)c2ccccc21`, for which the figures for the ED50 with Mus musculus [1] and in the assay with Mus musculus [5] were 47.41 pmol and 84.45 pmol, respectively. Also, the Bmax in assay [2] is 16 pmol; in [7], 9.5 pmol; on Mu-type opioid receptor [8], 9.8 pmol. Also, the Ki in assay [3] stood at 356 nM; on Mu-type opioid receptor [4] (read-out: Ki) it was 8.3 nM; in assay [6], 57 nM.

`Cc1cccc(NC(=O)N[C@@H]2N=C(c3ccccc3)c3ccccc3N(C)C2=O)c1`: the Bmax in assay [2] turned out to be 14.4 pmol; in assay [7], 9.1 pmol.

As for `CNC(=O)COCC(=O)NCCCCCCNC(=O)COCC(=O)NCCOc1cccc(NC(=O)N[C@@H]2N=C(c3ccccc3)c3ccccc3N(C)C2=O)c1`, the figures for the Bmax in assay [2] and in assay [7] were 16 pmol and 9.5 pmol, respectively. Moreover, the EC50 in [9] was less than 10000 nM.

Consider `C[C@@H](NC(=O)[C@@H](N)Cc1ccc(O)cc1)C(=O)NCC(=O)N(C)[C@@H](Cc1ccccc1)C(=O)NCCO` [DAMGO], for which the half-maximal effective concentration (EC50) in assay [9] amounted to 2.66 nM. This compound also returned a Bmax on Mu-type opioid receptor [8] of 9.2 pmol.

On to `CN1C(=O)[C@H](NC(=O)Nc2cccc(OCCNC(=O)COCC(=O)NCCCCCCNC(=O)COCC(=O)N[C@H]3CC[C@@]4(O)[C@H]5Cc6cc(O)cc7c6[C@@]4(CCN5C)[C@H]3O7)c2)N=C(c2ccccc2)c2ccccc21`, for which the results for the ED50 with Mus musculus [1] and with Mus musculus [5] were 2020 pmol and 64.33 pmol, respectively. Moreover, the figures for the Bmax (in assay [2]; in assay [7]; on Mu-type opioid receptor [8]) were 18.5 pmol, 10.9 pmol and 7.4 pmol, respectively. Further, the values for the Ki (in assay [3]; at Mu-type opioid receptor [4] (read-out: Ki); in [6]) were 260 nM, 29.4 nM and 77 nM, respectively.

On to `CNC(=O)COCC(=O)NCCCCNC(=O)COCC(=O)N[C@H]1CC[C@@]2(O)[C@H]3Cc4cc(O)cc5c4[C@@]2(CCN3C)[C@H]1O5`, for which the ED50 worked out at 51.93 pmol in the assay on Mus musculus [1] and 40.74 pmol in the assay on Mus musculus [5]. In assay [9], the EC50 was found to be 572 nM. Also, the Ki on Mu-type opioid receptor [4] (cho) is on record as 29.8. In addition, the Bmax at Mu-type opioid receptor [8] stood at 9.3 pmol.

As to `CN1C(=O)[C@H](NC(=O)Nc2cccc(OCCNC(=O)COCC(=O)N[C@H]3CC[C@@]4(O)[C@H]5Cc6cc(O)cc7c6[C@@]4(CCN5C)[C@H]3O7)c2)N=C(c2ccccc2)c2ccccc21`, the ED50 stood at 3036 pmol with Mus musculus [1] and 57.31 pmol in the assay on Mus musculus [5]. Moreover, the Bmax is 14 pmol in [2], 9.3 pmol in [7] and 12.4 pmol on Mu-type opioid receptor [8]. In addition, the Ki was determined as 223 nM in assay [3], 24.1 nM on Mu-type opioid receptor [4] (read-out: Ki) and 210 nM in assay [6].

Consider `CN1C(=O)[C@H](NC(=O)Nc2cccc(OCCNC(=O)COCC(=O)NCCNC(=O)COCC(=O)N[C@H]3CC[C@@]4(O)[C@H]5Cc6cc(O)cc7c6[C@@]4(CCN5C)[C@H]3O7)c2)N=C(c2ccccc2)c2ccccc21`, for which the figures for the ED50 with Mus musculus [1] and in the assay on Mus musculus [5] were 390 pmol and 71.29 pmol, respectively. Also, the Bmax in assay [2] turned out to be 10.3 pmol; in assay [7], 12.4 pmol; at Mu-type opioid receptor [8], 7.7 pmol. In [9], the EC50 is 119 nM. Also, the Ki turned out to be 71 nM in [3], 5.7 nM on Mu-type opioid receptor [4] (read-out: Ki) and 33 nM in assay [6].
